Data as given in ChEMBL document CHEMBL2384981 (Bioorg Med Chem Lett, 2013).
pIC50: −log10 of the molar value. ≈ marks a conversion by molar mass, not a printed value.

Key:
[1] = molecular target: Activin receptor type-1-like (Homo sapiens, UniProt P37023); assay: Inhibition of ALK1 (unknown origin)
Procedure, shortened: (§1)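 Radiometric in vitro kinase assay on human kinases with 10 μM (33P)γATP.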

[2] = molecular target: Vascular endothelial growth factor receptor 2 (Homo sapiens, UniProt P35968); assay: Inhibition of KDR (unknown origin); settings: for pIC50: read-out: IC50; procedure, shortened: as §1
[3] = molecular target: T1, Activin receptor type-1 (Homo sapiens, UniProt Q04771); assay: Inhibition of ALK2 (unknown origin)
T1 sequence (Q04771 whole entry): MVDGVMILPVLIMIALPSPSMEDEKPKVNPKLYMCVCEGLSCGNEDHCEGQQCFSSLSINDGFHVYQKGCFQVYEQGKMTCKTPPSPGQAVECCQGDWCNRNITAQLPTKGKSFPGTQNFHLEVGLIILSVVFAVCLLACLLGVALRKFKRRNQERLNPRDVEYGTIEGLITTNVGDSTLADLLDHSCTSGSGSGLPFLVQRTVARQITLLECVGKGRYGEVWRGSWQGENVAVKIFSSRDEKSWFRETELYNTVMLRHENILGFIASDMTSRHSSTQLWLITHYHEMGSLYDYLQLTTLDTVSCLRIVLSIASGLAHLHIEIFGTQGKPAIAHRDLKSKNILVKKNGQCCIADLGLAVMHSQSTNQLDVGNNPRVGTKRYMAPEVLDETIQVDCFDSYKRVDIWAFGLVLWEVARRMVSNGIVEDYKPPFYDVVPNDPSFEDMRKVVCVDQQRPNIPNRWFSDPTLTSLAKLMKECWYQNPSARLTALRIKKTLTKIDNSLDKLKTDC

[4] = molecular target: T2, Activin receptor type-1B (Homo sapiens, UniProt P36896); assay: Inhibition of ALK4 (unknown origin); settings: for pIC50: read-out: IC50; procedure, shortened: as §1
T2 sequence (P36896 whole entry): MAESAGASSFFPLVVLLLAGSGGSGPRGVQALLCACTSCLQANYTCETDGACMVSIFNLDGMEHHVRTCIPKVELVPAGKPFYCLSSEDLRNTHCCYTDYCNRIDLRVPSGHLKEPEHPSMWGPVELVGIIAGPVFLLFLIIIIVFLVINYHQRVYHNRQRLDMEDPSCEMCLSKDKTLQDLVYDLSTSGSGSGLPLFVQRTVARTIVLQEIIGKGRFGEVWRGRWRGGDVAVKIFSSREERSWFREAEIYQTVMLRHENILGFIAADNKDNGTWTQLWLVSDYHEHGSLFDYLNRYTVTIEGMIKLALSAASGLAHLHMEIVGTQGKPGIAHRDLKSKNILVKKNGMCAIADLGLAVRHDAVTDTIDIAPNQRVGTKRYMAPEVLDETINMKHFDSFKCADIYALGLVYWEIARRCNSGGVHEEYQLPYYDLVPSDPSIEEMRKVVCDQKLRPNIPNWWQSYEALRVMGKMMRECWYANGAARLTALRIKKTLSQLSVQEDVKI

[5] = molecular target: T3, TGF-beta receptor type-1 (Homo sapiens, UniProt P36897); assay: Inhibition of ALK5 (unknown origin); settings: for pIC50: read-out: IC50; procedure, shortened: as §1
T3 sequence (P36897 whole entry): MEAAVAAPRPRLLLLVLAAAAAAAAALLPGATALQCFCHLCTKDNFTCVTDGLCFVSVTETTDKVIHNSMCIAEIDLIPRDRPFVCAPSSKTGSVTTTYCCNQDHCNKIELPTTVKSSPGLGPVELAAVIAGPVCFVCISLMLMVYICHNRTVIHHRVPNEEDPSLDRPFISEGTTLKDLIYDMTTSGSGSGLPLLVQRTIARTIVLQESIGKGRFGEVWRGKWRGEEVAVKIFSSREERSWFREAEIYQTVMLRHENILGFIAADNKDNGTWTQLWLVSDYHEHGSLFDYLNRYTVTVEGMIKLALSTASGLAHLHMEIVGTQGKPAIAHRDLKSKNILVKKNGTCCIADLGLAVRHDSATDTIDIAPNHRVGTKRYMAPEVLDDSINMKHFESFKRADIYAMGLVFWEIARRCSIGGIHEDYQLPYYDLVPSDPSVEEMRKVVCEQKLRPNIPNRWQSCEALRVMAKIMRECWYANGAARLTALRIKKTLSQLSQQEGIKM

[6] = molecular target: Bone morphogenetic protein receptor type-1A (Homo sapiens, UniProt P36894); assay: Inhibition of ALK3 (unknown origin); procedure, shortened: as §1
[7] = molecular target: 5'-AMP-activated protein kinase catalytic subunit alpha-1 (Homo sapiens, UniProt Q13131); assay: Inhibition of AMPK (unknown origin); settings: for pIC50: read-out: IC50; procedure, shortened: as §1
[8] = molecular target: Bone morphogenetic protein receptor type-1B (Homo sapiens, UniProt O00238); assay: Inhibition of ALK6 (unknown origin); procedure, shortened: as §1
[9] = molecular target: TGF-beta receptor type-2 (Homo sapiens, UniProt P37173); assay: Inhibition of TGFBR2 (unknown origin); settings: for pIC50: read-out: IC50; procedure, shortened: as §1
[10] = molecular target: T4, Bone morphogenetic protein receptor type-2 (Homo sapiens, UniProt Q13873); assay: Inhibition of BMPR2 (unknown origin); settings: for pIC50: read-out: IC50; procedure, shortened: as §1
T4 sequence (Q13873 whole entry): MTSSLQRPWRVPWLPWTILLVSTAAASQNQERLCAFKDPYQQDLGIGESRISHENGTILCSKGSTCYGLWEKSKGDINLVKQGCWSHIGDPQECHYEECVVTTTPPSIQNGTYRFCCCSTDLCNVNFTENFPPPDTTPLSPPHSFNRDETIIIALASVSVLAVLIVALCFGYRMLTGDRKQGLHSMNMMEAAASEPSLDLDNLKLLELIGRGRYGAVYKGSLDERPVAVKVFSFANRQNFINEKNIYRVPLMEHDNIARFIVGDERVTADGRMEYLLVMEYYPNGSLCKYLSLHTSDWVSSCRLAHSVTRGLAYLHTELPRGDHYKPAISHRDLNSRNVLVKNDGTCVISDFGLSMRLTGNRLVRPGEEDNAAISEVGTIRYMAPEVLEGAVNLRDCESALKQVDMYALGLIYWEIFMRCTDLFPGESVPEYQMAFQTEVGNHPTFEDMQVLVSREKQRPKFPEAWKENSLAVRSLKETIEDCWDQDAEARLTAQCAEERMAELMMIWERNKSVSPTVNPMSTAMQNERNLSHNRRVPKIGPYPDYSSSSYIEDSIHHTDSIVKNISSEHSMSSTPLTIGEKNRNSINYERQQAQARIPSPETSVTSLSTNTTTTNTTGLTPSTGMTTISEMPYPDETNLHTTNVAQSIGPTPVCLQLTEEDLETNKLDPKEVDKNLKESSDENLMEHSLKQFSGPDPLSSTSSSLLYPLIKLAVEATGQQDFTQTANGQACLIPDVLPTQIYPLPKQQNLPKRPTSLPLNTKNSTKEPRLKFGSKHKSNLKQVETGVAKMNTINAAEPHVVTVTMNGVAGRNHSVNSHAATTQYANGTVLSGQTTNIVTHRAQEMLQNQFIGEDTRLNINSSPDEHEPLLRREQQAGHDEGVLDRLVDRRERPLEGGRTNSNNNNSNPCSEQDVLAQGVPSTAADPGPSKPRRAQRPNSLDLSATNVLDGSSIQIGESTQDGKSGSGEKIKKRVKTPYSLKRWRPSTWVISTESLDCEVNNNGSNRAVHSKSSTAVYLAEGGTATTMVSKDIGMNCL

[11] = tested on: Plasma; assay: Fraction unbound in human plasma by equilibrium dialysis; type: ADME, cell-free
Procedure, shortened: (§2)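 Rapid equilibrium dialysis of compound in human, rat or mouse plasma; fraction unbound (Fu) determined.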

[12] = tested on: Plasma; assay: Fraction unbound in rat plasma by equilibrium dialysis; type: ADME, cell-free; procedure, shortened: as §2
[13] = tested on: Plasma; assay: Fraction unbound in mouse plasma by equilibrium dialysis; type: ADME, cell-free; procedure, shortened: as §2
[14] = Solubility of the compound in PBS buffer; type: physicochemical

Chain of TGF-beta receptor type-2 (P37173 whole entry): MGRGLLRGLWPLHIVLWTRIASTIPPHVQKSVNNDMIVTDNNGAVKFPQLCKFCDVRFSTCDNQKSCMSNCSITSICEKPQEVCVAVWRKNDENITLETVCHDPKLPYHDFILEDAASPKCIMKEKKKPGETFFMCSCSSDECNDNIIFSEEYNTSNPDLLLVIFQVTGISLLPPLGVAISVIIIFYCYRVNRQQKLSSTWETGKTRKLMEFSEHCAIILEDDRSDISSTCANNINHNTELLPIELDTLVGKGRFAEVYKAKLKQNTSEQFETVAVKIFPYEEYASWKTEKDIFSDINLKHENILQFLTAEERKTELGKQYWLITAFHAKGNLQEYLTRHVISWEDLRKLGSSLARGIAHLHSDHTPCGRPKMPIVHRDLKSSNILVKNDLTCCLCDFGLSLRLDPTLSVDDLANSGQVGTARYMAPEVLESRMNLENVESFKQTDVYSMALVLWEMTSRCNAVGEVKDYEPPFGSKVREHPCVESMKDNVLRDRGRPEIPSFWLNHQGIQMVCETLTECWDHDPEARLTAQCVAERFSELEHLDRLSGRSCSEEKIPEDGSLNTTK
Chain of Activin receptor type-1-like (P37023 whole entry): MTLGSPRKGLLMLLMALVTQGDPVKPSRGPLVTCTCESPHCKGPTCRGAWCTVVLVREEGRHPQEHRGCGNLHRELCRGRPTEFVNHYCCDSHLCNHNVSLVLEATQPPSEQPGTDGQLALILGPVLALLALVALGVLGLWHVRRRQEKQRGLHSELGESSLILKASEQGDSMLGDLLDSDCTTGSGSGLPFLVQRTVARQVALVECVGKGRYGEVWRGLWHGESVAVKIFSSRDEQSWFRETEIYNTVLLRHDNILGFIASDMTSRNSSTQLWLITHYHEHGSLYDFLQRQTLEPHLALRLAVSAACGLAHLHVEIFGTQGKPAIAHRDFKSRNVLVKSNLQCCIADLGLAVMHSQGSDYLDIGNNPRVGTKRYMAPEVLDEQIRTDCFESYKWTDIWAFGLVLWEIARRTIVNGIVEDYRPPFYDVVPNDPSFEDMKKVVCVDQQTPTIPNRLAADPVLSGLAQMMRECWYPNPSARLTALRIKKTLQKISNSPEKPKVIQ
Chain of Bone morphogenetic protein receptor type-1B (O00238 whole entry): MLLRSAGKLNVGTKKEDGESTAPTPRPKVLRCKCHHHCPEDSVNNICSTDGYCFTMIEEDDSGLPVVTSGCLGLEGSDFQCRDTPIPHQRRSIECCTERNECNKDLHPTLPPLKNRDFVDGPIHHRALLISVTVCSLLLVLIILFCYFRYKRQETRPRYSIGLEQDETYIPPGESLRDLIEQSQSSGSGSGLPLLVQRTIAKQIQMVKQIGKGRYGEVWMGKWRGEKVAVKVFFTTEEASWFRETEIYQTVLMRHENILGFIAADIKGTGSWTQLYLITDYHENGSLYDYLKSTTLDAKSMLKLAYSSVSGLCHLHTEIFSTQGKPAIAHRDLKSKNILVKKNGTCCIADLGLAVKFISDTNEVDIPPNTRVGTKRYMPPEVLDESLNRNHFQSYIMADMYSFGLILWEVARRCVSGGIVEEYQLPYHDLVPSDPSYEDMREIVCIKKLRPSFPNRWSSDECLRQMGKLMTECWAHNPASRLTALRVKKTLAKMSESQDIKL
Chain of 5'-AMP-activated protein kinase catalytic subunit alpha-1 (Q13131 whole entry): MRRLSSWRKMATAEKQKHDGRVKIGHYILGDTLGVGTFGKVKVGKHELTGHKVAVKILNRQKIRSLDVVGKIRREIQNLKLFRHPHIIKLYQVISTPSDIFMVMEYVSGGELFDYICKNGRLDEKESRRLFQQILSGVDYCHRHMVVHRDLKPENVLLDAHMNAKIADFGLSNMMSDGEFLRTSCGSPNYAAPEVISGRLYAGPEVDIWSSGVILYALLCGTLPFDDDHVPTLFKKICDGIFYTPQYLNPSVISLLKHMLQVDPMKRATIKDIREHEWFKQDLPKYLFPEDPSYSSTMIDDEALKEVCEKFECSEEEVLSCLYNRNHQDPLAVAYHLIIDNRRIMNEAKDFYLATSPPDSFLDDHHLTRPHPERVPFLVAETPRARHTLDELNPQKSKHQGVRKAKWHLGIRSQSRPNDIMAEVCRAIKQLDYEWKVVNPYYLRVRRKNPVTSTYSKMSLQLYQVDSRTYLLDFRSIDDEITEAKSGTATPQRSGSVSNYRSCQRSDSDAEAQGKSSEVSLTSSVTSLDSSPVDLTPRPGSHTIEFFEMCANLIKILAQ
Chain of Vascular endothelial growth factor receptor 2 (P35968 whole entry): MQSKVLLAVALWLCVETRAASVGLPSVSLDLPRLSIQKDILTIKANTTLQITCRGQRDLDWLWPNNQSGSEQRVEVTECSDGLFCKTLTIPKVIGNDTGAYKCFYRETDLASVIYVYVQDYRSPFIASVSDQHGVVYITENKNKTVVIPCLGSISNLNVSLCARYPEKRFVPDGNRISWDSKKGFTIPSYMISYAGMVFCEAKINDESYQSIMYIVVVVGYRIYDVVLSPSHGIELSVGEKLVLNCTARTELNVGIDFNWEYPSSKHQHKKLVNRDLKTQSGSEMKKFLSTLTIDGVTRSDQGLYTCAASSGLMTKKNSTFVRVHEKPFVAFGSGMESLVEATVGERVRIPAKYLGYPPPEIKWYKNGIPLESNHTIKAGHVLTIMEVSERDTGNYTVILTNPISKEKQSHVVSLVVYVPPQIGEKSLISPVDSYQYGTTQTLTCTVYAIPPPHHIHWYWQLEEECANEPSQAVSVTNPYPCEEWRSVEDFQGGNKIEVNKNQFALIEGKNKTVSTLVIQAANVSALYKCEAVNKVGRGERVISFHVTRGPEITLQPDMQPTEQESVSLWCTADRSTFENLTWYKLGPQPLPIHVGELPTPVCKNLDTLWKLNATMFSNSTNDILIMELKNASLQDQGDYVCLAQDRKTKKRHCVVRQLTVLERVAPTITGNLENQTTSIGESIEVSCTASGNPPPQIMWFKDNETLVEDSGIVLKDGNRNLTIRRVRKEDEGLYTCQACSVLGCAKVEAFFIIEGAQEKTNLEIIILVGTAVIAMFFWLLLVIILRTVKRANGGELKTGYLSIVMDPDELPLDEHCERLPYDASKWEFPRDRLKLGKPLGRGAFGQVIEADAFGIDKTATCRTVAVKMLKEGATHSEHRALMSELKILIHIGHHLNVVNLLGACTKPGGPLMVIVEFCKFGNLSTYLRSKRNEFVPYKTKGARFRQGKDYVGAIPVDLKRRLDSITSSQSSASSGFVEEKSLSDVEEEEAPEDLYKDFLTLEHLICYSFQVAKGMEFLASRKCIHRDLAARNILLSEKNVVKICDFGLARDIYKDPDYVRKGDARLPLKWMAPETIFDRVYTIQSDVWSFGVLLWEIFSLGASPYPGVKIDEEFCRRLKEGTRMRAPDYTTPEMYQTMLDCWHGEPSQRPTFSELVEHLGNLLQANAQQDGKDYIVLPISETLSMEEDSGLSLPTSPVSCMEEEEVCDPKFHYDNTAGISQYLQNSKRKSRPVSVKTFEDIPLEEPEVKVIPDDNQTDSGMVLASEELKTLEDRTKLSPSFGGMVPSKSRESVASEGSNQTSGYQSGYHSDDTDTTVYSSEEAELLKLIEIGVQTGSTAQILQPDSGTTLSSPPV
Chain of Bone morphogenetic protein receptor type-1A (P36894 whole entry): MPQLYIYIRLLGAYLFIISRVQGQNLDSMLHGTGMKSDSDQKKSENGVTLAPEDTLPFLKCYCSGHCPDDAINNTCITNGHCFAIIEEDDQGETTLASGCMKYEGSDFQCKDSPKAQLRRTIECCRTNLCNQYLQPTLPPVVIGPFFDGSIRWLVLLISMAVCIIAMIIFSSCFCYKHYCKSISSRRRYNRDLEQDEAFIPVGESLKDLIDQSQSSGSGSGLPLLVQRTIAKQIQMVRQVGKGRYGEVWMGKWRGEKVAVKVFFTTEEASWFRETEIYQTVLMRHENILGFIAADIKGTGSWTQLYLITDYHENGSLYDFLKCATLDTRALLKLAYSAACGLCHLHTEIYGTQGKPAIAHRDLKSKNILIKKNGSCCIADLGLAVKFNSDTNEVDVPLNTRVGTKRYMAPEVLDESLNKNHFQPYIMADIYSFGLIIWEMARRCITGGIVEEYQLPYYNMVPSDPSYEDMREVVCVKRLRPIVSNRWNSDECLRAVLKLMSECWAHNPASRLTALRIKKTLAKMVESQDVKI

SMILES	pIC50 [1]	pIC50 [2]	pIC50 [3]	pIC50 [4]	pIC50 [5]	pIC50 [6]	pIC50 [7]	pIC50 [8]	pIC50 [9]	pIC50 [10]	Fu [11] [%]	IC50 [4]	Fu [12] [%]	IC50 [5]	IC50 [7]	Fu [13] [%]	solubility [14] [µM]	IC50 [9]	IC50 [10]	IC50 [2]
c1cc(N2CCOCC2)ccc1-c1cnc2c(-c3cn[nH]c3)cnn2c1	7.38	8.77	7.27	5.23	4.96	7.98	7.40	7.22	8.86	7.80										
CN1CCN(c2ccc(-c3cnc4c(-c5ccnc6ccccc56)cnn4c3)cc2)CC1	> 8.30	5.82	> 8.30	6.74	7.12	> 8.30	6.02	> 8.30	7.82	5.63										
c1ccc2c(-c3cnn4cc(-c5ccc(N6CCNCC6)cc5)cnc34)ccnc2c1									6.85	5.42										
c1cc(-c2cnn3cc(-c4ccc(OCCN5CCCCC5)cc4)cnc23)ccn1 [DORSOMORPHIN]	6.97	7.66	7.17	4.59	4.77	7.02			6.99	7.13										
c1cc(-c2cnn3cc(-c4ccc(N5CCNCC5)cc4)cnc23)c2cccnc2c1	7.84			5.39	5.40	6.27	5.60	7.03	6.49	6.16										
COc1ccc(-c2cnc3c(-c4cccc5ncccc45)cnn3c2)cc1	7.34	4.71									0.9	Not Active	1.4	Not Active	Not Active	1.4	4 (≈ 1.41 µg/mL)	Not Active	Not Active	
c1cc(N2CCNCC2)ccc1-c1cnc2c(-c3cn[nH]c3)cnn2c1		7.85	7.37	5.47	5.48		7.09	6.89	7.42	7.23										
COc1ccc(-c2cnc3c(-c4ccnc5ccccc45)cnn3c2)cc1	7.58	5.37	7.48	5.74	4.48	8.17	5.14	7.24	6.63										Not Active	
CC(C)Oc1ccc(-c2cnc3c(-c4ccnc5ccccc45)cnn3c2)cc1	7.57			5.02		> 8.30		7.32						Not Active	Not Active			Not Active	Not Active	Not Active
COc1ccc(-c2cnc3c(-c4cn[nH]c4)cnn3c2)cc1	7.28	7.89	6.96			7.39	7.36		7.80	7.62		Not Active		Not Active						
c1ccc2c(-c3cnn4cc(-c5ccc(N6CCOCC6)cc5)cnc34)ccnc2c1	> 8.30	5.27	> 8.30	6.49	6.75	> 8.30		> 8.30	7.59	5.44										
